Measurements from publication PMC6146057 (ACS chemical neuroscience, 2018).
Where a chain is given by its changes, count along the chain named. Values joined by “and” are separate entries in the source; they are usually repeats but may differ in a detail not shown here. Identical values can stand only once. Like-named read-outs stand apart in the source and are kept apart here.

Experiments:
M1 = molecular target: T1, M1 (Homo sapiens, UniProt P11229); test: Calcium mobilization assay, high expression human M1 cell line; type: cell-based
T1 sequence (P11229 1-460): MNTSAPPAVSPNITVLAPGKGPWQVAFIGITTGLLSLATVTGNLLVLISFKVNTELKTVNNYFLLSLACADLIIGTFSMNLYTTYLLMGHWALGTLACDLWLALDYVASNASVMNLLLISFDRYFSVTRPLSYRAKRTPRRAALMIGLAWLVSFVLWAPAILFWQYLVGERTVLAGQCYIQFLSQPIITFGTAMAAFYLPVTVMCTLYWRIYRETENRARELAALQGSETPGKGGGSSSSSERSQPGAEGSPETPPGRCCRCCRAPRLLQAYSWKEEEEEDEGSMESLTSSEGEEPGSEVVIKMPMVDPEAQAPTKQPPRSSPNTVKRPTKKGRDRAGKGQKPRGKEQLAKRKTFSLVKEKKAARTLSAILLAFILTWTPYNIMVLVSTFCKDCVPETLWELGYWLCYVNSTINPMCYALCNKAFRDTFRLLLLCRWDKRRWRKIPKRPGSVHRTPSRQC
In short: (§1)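 Muscarinic receptor-expressing CHO cells were plated at 20,000 cells/well in medium without G418 the day before. They were loaded with 1.15 μM Fluo-4 AM for 45 min at 37 °C in HBSS with 20 mM HEPES and 2.5 mM probenecid. Test compound (10-point 1:3 series, top final 30 μM) was added for 2.5 min, then EC20 ACh for 1 min. Calcium flux was fitted with a four-parameter logistic curve.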

rat M1 = molecular target: T2, rat M1 (Rattus norvegicus, UniProt P08482); test: Calcium mobilization assay, rat M1 cell line; type: cell-based
T2 sequence (P08482 1-460): T1 sequence (P11229 1-460) with A5V, T254S, P309S, R320K, A337G, I413V
In short: as §1

dog M1 = molecular target: T3, dog M1 (Canis lupus familiaris, UniProt A0A8I3RVA9); test: Calcium mobilization assay, low expression M1 dog line; type: cell-based
T3 sequence (A0A8I3RVA9 1-460): T1 sequence (P11229 1-460) with V155I, P246R, A248T, A265T, Q312P, K331R, D335E, P343A, D393N

human M2–M5 = test: Calcium mobilization selectivity, human M2–M5; type: cell-based; conditions: Figure 4A
In short: as §1

[1] = system: layer V medial prefrontal cortex fEPSPs; test: Extracellular field electrophysiology in layer V prelimbic mPFC slices; parameters: species or system mouse
In short: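 Coronal prelimbic slices (400 μm) recovered in NMDG-HEPES solution (pH 7.3) for 8–10 min at 32 °C, then were perfused with ACSF at 2 mL/min and 30–32 °C. Layer V fEPSPs were evoked from layers II–III (200 μs, 0.05 Hz) or optically in ChR2-injected mice. Compound alone was bath-applied for 20 min. Alternatively, 10 μM compound was applied for 10 min, then with 3 μM OxoM for 10 min. Slope was measured 46–50 min after washout.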

[2] = Plasma protein binding by equilibrium dialysis, rat; type: in vitro ADME; conditions: pH 7.4
In short: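 Plasma spiked with test article was dialysed against 25 mM phosphate buffer, pH 7.4, by equilibrium dialysis for 4 h at 37 °C with shaking. Aliquots from each chamber were matrix-matched, extracted with ice-cold acetonitrile, centrifuged and quantified by LC/MS/MS.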

cytochrome P450 3A4 = cytochrome P450 3A4 (Homo sapiens, UniProt P08684); test: CYP450 inhibition in human liver microsomes, 3A4; type: in vitro ADME
[3] = system: 68 GPCRs, ion channels, and transporters; test: Eurofins Lead Profiling panel; type: binding; conditions: @10 μM, 68 targets
mice = test: Modified Irwin Toxicology Battery in mice; type: in vivo, mouse; conditions: 100 mg/kg i.p.
nonhuman primate (NHP) = test: Nonhuman primate adverse effect assessment; type: in vivo
rats = test: Novel object recognition task; type: in vivo, rat
In short: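 Male Sprague–Dawley rats were habituated to the arena. They received vehicle (10% Tween 80) or test compound at 1–10 mg/kg i.p. (1 mL/kg; n = 12) 30 min before a 10 min exposure to two identical objects. After 24 h, one object was replaced by a novel one and exploration was recorded for 3 min. A blinded observer scored exploration, and the recognition index was (novel − familiar)/total exploration time.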

cytochrome P450 3A4, sequence (P08684 whole entry): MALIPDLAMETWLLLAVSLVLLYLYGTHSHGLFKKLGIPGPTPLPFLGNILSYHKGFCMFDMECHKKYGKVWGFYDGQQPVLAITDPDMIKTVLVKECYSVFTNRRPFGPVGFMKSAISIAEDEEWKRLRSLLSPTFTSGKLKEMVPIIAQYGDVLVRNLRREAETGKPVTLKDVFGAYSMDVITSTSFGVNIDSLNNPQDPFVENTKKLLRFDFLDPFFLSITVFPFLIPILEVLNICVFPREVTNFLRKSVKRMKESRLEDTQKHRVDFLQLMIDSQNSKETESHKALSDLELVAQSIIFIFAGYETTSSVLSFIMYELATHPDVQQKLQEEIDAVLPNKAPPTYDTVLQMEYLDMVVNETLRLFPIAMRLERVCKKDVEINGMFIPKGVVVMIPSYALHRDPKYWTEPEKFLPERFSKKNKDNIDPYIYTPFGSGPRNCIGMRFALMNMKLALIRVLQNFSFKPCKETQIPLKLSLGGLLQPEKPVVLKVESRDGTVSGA

## O=C(N[C@H]1CCCC[C@@H]1O)[C@H]1CN(Cc2ccc(-n3cccn3)cc2)c2ccccc2O1 [VU0486846, (2R)-N-[(1S,2S)-2-Hydroxycyclohexyl]-4-[(4-pyrazol-1-ylphenyl)-methyl]-2,3-dihydro-1,4-benzoxazine-2-carboxamide]
M1; Human M1 CRC EC50, Figure 4A
  EC50: 308 nM
M1; M1 PAM EC50, human M1, high expression line, EC20 ACh
  EC50: 310 nM
M1; M1 PAM pEC50, human M1, high expression line, EC20 ACh
  EC50: 295 nM
M1; M1 agonist activity pEC50, human M1, high expression line, compound alone
  EC50: 4070 nM and 4270 nM
M1; human M1, high expression line
  M1 PAM efficacy, % ACh Max: 85 ± 2 % ACh Max
M1; human M1, high expression line, compound alone
  M1 agonist activity, % ACh Max: 39 ± 3 % ACh Max and 29 ± 6 % ACh Max
Rat M1; M1 PAM pEC50, rat M1 cell line, high expression
  EC50: 234 nM
Rat M1; M1 agonist activity EC50, rat M1 cell line, compound alone
  EC50: 5600 nM
Rat M1; M1 agonist activity pEC50, rat M1 cell line, compound alone
  EC50: 5370 nM
Rat M1; Rat M1 CRC EC50, Figure 4B
  EC50: 253 nM
Rat M1; rat M1 cell line, compound alone
  M1 agonist activity, % ACh: 26 ± 6 % ACh
Rat M1; rat M1 cell line, high expression
  M1 PAM efficacy, % ACh Max: 83 ± 1 % ACh Max
Dog M1; M1 PAM EC50, dog M1 line, low expression
  EC50: 380 nM
Dog M1; M1 PAM pEC50, dog M1 line, low expression
  EC50: 389 nM
Dog M1; M1 agonist activity EC50, dog M1 line, compound alone
  EC50: > 10000 nM
Dog M1; read-out: M1 PAM efficacy, % ACh Max
  Emax: 78 ± 1%
Dog M1; read-out: M1 agonist activity, % ACh Max
  Emax: 18 ± 0.2%
Human M2–M5
  Activity at human M2–M5 (selectivity): highly selective
Human M2–M5; listed as 16
  Activity at human M2–M5 (selectivity): inactive
[1]; 3 μM VU0486846 + 10 μM CCh, electrically evoked, p < 0.05
  Magnitude of LTD, PAM + CCh vs CCh alone: significant increase in the magnitude of LTD
[1]; 3 μM bath application 20 min, electrically evoked layer V fEPSPs
  Change in fEPSP slope, compound alone (agonist activity in PFC): no significant change
[1]; 10 μM VU0486846 + 3 μM OxoM, optically evoked, p < 0.05
  Magnitude of LTD, PAM + OxoM vs OxoM alone: significantly enhanced
[2]
  fraction unbound at 4 h: 0.11
Cytochrome P450 3A4
  IC50: 5000 nM
[3]
  inhibition at any target in the panel: ≤ 50%
mice
  free brain levels: 342 nM
  free plasma levels: 2000 nM
  total brain levels: 12.2 µM
  total plasma levels: 18.2 µM
mice; 3 h evaluation period
  Cholinergic side effects or adverse effects: did not produce any cholinergic side effects or pronounced adverse effects
Nonhuman primate (NHP)
  total plasma levels: ~ 2 μM
Nonhuman primate (NHP); at achieved plasma levels
  Adverse effects: without any adverse effects
rats; 1–10 mg/kg i.p.
  Effect on recognition memory: dose-dependently enhanced recognition memory
rats; i.p., 30 min pretreatment, memory assessed 24 h later
  minimum effective dose, novel object recognition: 3 mg/kg
